Active and inactive are the calls of the source. The rule behind the calls is not given here.
What was measured:
[1] = molecular target: Tyrosine-protein kinase Fyn (Homo sapiens) (UniProt P06241); assay: Inhibition of FYN at 1 uM
[2] = molecular target: Tyrosine-protein kinase Yes (Homo sapiens) (UniProt P07947); assay: Inhibition of YES1 at 1 uM
[3] = test system: Mus musculus; assay: Apparent toxicity in SCID mouse xenografted with human MDA231 cells at 60 mg/kg, ip administered 3 times a week for a total of 9 doses; type: organism-based; design: dose 60 mg/kg, route intraperitoneal; details: in vivo
[4] = test system: Cancer cell lines; assay: Antitumor activity against human MDA231 cells xenografted in SCID mouse assessed as inhibition of lung metastases of cancer cells at 60 mg/kg, ip administered 3 times a week for a total of 9 doses measured on day 40 by stereomicroscopic analysis; type: functional, organism-based; design: dose 60 mg/kg
How it was run: (§1)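 Female SCID mice, 6 per group, given 1.5 million MDA-231-M2 cells into the mammary fat pad. Once tumours were palpable, vehicle or compound was given at 60 mg/kg IP 3 times weekly for 9 injections. Mice sacrificed on day 40. Lungs fixed in 10% Bouin's and surface metastases counted by stereomicroscope. Primary tumour volume also recorded. Groups compared to vehicle by unpaired Student t test.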

[5] = test system: MDA-MB-231; assay: Antitumor activity against human MDA231 cells xenografted in SCID mouse assessed as tumor growth inhibition at 60 mg/kg, ip administered 3 times a week for a total of 9 doses measured on day 40; type: functional, organism-based; design: dose 60 mg/kg; how it was run: as §1
[6] = test system: MDA-MB-231; assay: Cytotoxicity against human MDA231 cells at 50 uM; type: functional, cell-based
[7] = test system: Mus musculus; assay: Toxicity in SCID mouse xenografted with human MDA231 cells assessed as body weight loss at 60 mg/kg, ip administered 3 times a week for a total of 9 doses; type: organism-based; design: dose 60 mg/kg, route intraperitoneal; details: in vivo
[8] = test system: MDA-MB-231; assay: Antiangiogenic activity in human MDA231 cells assessed as inhibition of cell migration at 10 uM after 12 to 24 hrs by wound healing migration assay; type: functional, cell-based
How it was run: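 MDA-231 cells grown on coverslips for 24 h, wounded by scraping with a micropipette tip, washed, then kept in fresh medium at 37 °C with compound at 10 μM final or DMSO. Photographed at 12 and 24 h. Remaining wound area measured. DMSO set to 0% inhibition. Mean ± SD of five independent experiments.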

[9] = test system: MDA-MB-231; assay: Antiinvasive activity in human MDA231 cells at 10 uM after 48 hrs by Matrigel matrix assay; type: functional
How it was run: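 Serum-starved MDA-231 cells (30,000) placed with or without compound (10 μM) in the upper compartment of 8-µm Matrigel-coated Boyden chambers. Lower compartment held DMEM 0.2% BSA with 10% serum. Invasion ran 48 h, then invaded cells were fixed, stained and counted under a 40× objective. DMSO normalized to 0% inhibition. Mean ± SD, five experiments.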

[10] = molecular target: T1, Focal adhesion kinase 1 (Homo sapiens, UniProt Q05397); assay: Inhibition of FAK phosphorylation in EGF-stimulated human MDA231 cells using [gamma32P]ATP as substrate at 50 uM after 2 hrs by scintillation counting; type: cell-based
How it was run: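 MDA231 cells serum-starved overnight, treated with compound for 2 h, then stimulated with 20 ng/mL EGF for 30 min. Lysates immunoprecipitated with polyclonal anti-FAK. The immunocomplex was assayed in Hepes/MgCl2/MnCl2 buffer with 3 μCi/nmol [γ-32P]-ATP. Reactions stopped by boiling in SDS sample buffer. Bands excised after SDS-PAGE and counted by scintillation. Figure legend gives N = 4.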
Target sequence in this assay (Q05397 2-1052 limits assumed): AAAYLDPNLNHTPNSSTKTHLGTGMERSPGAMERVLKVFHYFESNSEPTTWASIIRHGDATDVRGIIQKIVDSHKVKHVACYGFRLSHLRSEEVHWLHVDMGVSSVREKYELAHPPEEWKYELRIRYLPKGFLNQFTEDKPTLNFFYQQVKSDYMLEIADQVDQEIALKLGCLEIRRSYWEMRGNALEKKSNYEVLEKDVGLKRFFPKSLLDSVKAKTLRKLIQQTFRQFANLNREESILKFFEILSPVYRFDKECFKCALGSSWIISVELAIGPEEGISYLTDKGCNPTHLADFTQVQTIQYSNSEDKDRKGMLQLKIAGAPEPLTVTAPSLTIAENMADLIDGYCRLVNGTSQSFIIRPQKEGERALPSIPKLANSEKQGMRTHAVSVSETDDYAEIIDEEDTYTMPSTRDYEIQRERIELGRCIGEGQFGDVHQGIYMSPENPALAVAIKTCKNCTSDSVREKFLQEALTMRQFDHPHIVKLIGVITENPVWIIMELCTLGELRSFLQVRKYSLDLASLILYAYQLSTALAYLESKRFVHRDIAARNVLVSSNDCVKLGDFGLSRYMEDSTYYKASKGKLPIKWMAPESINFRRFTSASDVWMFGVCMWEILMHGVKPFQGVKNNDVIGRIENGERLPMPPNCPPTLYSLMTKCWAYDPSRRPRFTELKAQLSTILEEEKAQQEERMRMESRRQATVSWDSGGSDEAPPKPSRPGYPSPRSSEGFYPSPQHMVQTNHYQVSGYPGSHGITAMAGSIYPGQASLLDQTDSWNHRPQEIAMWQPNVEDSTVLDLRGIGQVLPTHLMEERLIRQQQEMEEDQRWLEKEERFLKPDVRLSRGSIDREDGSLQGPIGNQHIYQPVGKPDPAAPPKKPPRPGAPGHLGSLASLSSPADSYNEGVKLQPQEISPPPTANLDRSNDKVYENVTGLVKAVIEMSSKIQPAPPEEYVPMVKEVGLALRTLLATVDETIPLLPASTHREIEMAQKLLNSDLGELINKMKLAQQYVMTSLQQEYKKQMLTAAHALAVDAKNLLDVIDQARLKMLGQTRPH

[11] = molecular target: T1, Focal adhesion kinase 1; assay: Inhibition of human recombinant full-length FAK using ATP and Poly Glu:Tyr as substrate after 4 hrs by luminescence analysis
How it was run: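 Human recombinant full-length FAK incubated 4 h at room temperature in kinase buffer with ATP and Poly Glu:Tyr substrate, with or without compound at various concentrations.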
Target sequence in this assay (Q05397 whole entry): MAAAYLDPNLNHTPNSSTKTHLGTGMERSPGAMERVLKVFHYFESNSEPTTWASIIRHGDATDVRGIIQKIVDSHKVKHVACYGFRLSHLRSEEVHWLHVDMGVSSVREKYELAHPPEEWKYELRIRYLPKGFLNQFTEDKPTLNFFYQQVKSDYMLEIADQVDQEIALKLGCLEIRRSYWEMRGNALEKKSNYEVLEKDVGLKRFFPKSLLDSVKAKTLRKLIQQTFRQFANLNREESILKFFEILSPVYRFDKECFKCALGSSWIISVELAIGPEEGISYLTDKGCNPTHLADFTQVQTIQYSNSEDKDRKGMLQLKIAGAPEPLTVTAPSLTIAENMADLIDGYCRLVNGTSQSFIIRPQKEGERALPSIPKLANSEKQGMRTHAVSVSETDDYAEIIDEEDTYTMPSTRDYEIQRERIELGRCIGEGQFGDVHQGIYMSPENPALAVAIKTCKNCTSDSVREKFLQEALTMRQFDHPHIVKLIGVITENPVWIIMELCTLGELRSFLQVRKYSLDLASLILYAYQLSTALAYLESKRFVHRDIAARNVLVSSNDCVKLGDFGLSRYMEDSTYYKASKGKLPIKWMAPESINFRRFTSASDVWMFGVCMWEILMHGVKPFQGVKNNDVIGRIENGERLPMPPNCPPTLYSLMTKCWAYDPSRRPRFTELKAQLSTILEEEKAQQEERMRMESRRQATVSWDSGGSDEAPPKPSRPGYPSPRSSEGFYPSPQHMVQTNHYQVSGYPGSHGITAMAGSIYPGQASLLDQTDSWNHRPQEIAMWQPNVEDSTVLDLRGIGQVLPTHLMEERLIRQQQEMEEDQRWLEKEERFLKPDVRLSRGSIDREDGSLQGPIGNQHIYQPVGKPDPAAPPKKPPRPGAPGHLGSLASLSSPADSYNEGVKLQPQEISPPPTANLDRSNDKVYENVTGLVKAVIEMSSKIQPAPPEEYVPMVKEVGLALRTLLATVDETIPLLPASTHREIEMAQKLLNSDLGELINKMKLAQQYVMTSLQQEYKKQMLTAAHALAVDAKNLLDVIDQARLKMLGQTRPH

[12] = molecular target: Protein kinase C alpha type (Homo sapiens, UniProt P17252); assay: Inhibition of PKCalpha
[13] = molecular target: RAC-alpha serine/threonine-protein kinase (Homo sapiens, UniProt P31749); assay: Inhibition of AKT-1
RAC-alpha serine/threonine-protein kinase, sequence (P31749 whole entry): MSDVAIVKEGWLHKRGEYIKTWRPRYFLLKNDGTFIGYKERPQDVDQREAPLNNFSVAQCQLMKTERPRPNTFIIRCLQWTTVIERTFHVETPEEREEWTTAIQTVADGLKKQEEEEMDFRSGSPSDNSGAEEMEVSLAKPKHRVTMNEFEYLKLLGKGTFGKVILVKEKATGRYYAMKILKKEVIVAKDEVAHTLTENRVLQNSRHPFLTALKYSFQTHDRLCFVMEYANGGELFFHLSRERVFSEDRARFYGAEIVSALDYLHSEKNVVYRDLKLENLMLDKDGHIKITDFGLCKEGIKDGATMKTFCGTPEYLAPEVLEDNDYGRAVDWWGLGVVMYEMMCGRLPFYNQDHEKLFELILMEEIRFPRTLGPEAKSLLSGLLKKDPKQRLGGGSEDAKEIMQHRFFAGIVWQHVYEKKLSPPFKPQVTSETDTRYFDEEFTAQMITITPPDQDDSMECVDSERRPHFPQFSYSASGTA

Tyrosine-protein kinase Yes (Homo sapiens), sequence (P07947 2-543 limits assumed): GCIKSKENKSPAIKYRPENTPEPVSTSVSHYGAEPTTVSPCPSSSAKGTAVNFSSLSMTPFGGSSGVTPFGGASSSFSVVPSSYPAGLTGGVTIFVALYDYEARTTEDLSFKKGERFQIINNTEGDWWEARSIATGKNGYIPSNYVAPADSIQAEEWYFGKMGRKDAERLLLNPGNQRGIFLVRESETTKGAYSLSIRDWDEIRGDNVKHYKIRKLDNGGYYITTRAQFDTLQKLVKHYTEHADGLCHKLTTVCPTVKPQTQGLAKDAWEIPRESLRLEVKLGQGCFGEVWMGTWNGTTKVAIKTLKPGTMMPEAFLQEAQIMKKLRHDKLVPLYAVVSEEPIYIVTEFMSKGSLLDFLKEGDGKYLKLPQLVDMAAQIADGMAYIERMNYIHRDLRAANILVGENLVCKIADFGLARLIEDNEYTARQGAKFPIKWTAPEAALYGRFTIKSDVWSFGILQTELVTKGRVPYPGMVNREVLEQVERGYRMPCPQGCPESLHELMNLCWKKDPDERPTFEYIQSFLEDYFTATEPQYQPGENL
Tyrosine-protein kinase Fyn (Homo sapiens), sequence (P06241 2-537 limits assumed): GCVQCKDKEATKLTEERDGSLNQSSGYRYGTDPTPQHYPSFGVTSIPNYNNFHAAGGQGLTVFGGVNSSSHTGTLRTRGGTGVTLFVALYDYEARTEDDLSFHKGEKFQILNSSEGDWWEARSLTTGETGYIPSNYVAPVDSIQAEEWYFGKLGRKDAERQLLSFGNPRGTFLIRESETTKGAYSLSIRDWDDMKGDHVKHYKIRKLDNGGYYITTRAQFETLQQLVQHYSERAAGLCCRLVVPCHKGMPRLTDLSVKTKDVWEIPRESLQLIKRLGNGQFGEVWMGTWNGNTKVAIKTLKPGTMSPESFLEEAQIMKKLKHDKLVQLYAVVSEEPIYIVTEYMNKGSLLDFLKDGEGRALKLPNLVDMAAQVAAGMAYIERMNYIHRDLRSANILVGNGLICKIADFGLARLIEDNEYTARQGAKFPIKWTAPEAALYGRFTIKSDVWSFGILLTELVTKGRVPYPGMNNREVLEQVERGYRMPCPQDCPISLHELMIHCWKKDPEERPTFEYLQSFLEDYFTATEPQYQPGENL

SMILES | inhibition [1] | inhibition [2] | Activity [3] | inhibition [4] | growth inhibition (GI) [5] | Activity [6] | Activity [7] | inhibition [8] | Activity [9] | inhibition [10] | IC50 [11] | IC50 [12] | IC50 [13]
CC(=O)OC[C@H]1O[C@@H](O[C@H]2[C@H](OC(C)=O)[C@@H](OC(C)=O)[C@H](n3[se]c4ccccc4c3=O)O[C@@H]2COC(C)=O)[C@H](OC(C)=O)[C@@H](OC(C)=O)[C@H]1OC(C)=O | 0% | 0% | Non-toxic | Active | Active | Active | Non-toxic | – | – | – | – | – | –
O=c1c2ccccc2[se]n1-c1ccccc1 [EBSELEN] | 0% | 0% | Non-toxic | inactive | inactive | – | Non-toxic | inactive | inactive | inactive | – | – | –
CC(=O)OC[C@H]1O[C@@H](NC(=O)CCCn2[se]c3ccccc3c2=O)[C@H](OC(C)=O)[C@@H](OC(C)=O)[C@@H]1OC(C)=O | 0% | 0% | – | – | – | – | – | – | – | – | 920 nM | 740 nM | 800 nM
O=C(CCCn1[se]c2ccccc2c1=O)N[C@@H]1O[C@H](CO)[C@@H](O)[C@H](O)[C@H]1O | 0% | 0% | – | – | – | – | – | – | – | – | 960 nM | 730 nM | 880 nM
